# Reference: ChEMBL document CHEMBL4321800, “Synthesis, Identification, and Structure-Activity Relationship Analysis of GATA4 and NKX2-5 Protein-Protein Interaction Modulators” (J Med Chem, 2019)
# Active and inactive are the calls of the source. The calls are words filed in the database; no cut-off is given here.
# What was measured:
# Assay type in all cases: cell-based
# [1] = target: Homeobox protein Nkx-2.5 (Mus musculus) (UniProt P42582); assay: Inhibition of mouse NKX2-5 expressed in Chlorocebus aethiops COS1 cells harboring 3xHA reporter gene assessed as protein-induced transcriptional activity at 10 uM after 24 hrs by luciferase reporter gene assay relative to control; set-up: scale not given: the % may be the effect or the level left
# Outline: (§1)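 COS-1 cells seeded 14 000/well and grown overnight. Transfection for 6 h in serum- and antibiotic-free medium with pGL3-3xHA reporter (100 ng/well) and pMT2-NKX2-5 (25 ng/well), Fugene 6 1:3. Compound or 0.1% DMSO vehicle for 24 h, then luciferase luminescence. Triplicate wells with Grubbs outlier removal, % of control.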
# [2] = target: Transcription factor GATA-4 (Mus musculus) (UniProt Q08369); assay: Modulation of mouse GATA4 expressed in Chlorocebus aethiops COS1 cells harboring NP-112 reporter gene assessed as BNP promoter-driven transcriptional activity at 10 uM after 24 hrs by luciferase reporter gene assay relative to control
# Outline: (§2)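 GATA reporter assay: COS-1 cells (14 000/well, overnight) transfected 6 h serum/antibiotic-free with NP-112 reporter (tandem GATA sites plus rat BNP minimal promoter, 100 ng/well) and pMT2-GATA4 (25 ng/well), Fugene 6 1:3. Treated 24 h with compound or 0.1% DMSO. Luminescence read; triplicates, Grubbs outliers removed, % of control.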
# [3] = target: T1, GATA4/NKX2-5 (Mus musculus) (UniProt Q08369+P42582); assay: Inhibition of mouse GATA4/mouse NKX2-5 protein-protein interaction expressed in Chlorocebus aethiops COS1 cells harboring 3xHA reporter gene assessed as transcriptional synergy at 10 uM after 24 hrs by luciferase reporter gene assay relative to control; set-up: scale not given: the % may be the effect or the level left
# Outline: (§3)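 COS-1 cells seeded 14 000/well, grown overnight, then transfected for 6 h in serum- and antibiotic-free medium with pGL3-3xHA reporter (three NKX2-5 sites, 100 ng/well) plus pMT2-GATA4 and pMT2-NKX2-5 (total 50 ng/well), Fugene 6 at 1:3 DNA/reagent. Compound or 0.1% DMSO vehicle for 24 h, then luminescence read. Triplicates, Grubbs outliers removed, expressed as % of control.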
# [4] = target: T2, GATA4/NKX2-5 (Rattus norvegicus) (UniProt P46152+O35767); assay: (§4) Modulation of GATA4/NKX2-5 protein-protein interaction in neonatal Wistar rat cardiomyocytes harboring -534/+4 bp rat BNP proximal promoter assessed as increase in BNP-promoter driven activity at 10 to 30 preincubated for 1 hr followed by hypertrophic agonist endothelin-1 and measured after 24 hrs by luminescence method
# Outline: (§5)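 Neonatal ventricular myocytes from 2–3-day-old Wistar rats, 50 000/well, cultured 18–20 h in DMEM/F12 with 10% FBS. Transfected 24 h in serum-free CSFM with pGL3-BNP (−534/+4 promoter, 100 ng/well), Fugene 6 1:3. Compound or 0.1% DMSO added in CSFM, endothelin-1 1 h later, luminescence after 24 h. Mean + SD, n = 3; ANOVA with Tukey or Games–Howell.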
# COS-1 [5] = assay: Induction of necrosis in Chlorocebus aethiops COS1 cells assessed as LDH release at 1 to 30 uM after 24 hrs by LDH assay relative to control; settings: cos-1, 24 h
# Outline: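 COS-1 cells in DMEM with 10% FBS at 37 °C, 5% CO₂, plated 10 000/well and exposed next day to 1–30 μM for 24 h. Medium samples mixed with NAD, iodonitrotetrazolium, lactate and phenazine methosulfate in 0.2 M Tris-HCl pH 8.2, 30 min at room temperature. Stopped with acetic acid, A490 read and normalized to maximal and spontaneous release.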
# COS-1 [6] = assay: Cytotoxicity against Chlorocebus aethiops COS1 cells assessed as reduction in cell viability at 10 uM after 24 hrs by MTT assay relative to control; settings: cos-1, 24 h
# Outline: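 COS-1 cells plated 10 000/well, exposed next day for 24 h (range 1–30 μM). Incubated with 0.5 mg/mL MTT for 2 h at 37 °C, formazan dissolved in DMSO, A550 minus A650 background. Means of 2–3 independent experiments with triplicate wells, % of vehicle-treated cells; toxic if viability fell >10% at 10 μM.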
# [7] = target: Transcription factor GATA-4 (Mus musculus) (UniProt Q08369); assay: Inhibition of mouse GATA4 expressed in Chlorocebus aethiops COS1 cells harboring NP-112 reporter gene assessed as BNP promoter-driven transcriptional activity at 10 uM after 24 hrs by luciferase reporter gene assay relative to control; set-up: scale not given: the % may be the effect or the level left; outline: as §2
# COS-1 [8] = assay: Cytotoxicity against Chlorocebus aethiops COS1 cells assessed as reduction in cell viability at 10 uM after 24 hrs by CellTiter-Glo Luminescent Cell Viability assay relative to control; settings: cos-1, 24 h
# Outline: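 Intracellular ATP read-out (CellTiter-Glo) in COS-1 cells plated and treated as for MTT, 24 h exposure, doxorubicin as positive control. Plates equilibrated 30 min at room temperature, washed with PBS, reagent added, mixed 2 min, 15 min at room temperature, then luminescence. Mean + SEM of three independent experiments, % of vehicle-treated cells.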
# [9] = target: T1, GATA4/NKX2-5 (Mus musculus); assay: Enhancement of mouse GATA4/mouse NKX2-5 protein-protein interaction expressed in Chlorocebus aethiops COS1 cells harboring 3xHA reporter gene assessed as transcriptional synergy at 10 uM after 24 hrs by luciferase reporter gene assay relative to control; outline: as §3
# [10] = target: Homeobox protein Nkx-2.5 (Mus musculus) (UniProt P42582); assay: Enhancement of mouse NKX2-5 expressed in Chlorocebus aethiops COS1 cells harboring 3xHA reporter gene assessed as protein-induced transcriptional activity at 10 uM after 24 hrs by luciferase reporter gene assay relative to control; outline: as §1
# [11] = target: Transcription factor GATA-4 (Mus musculus) (UniProt Q08369); assay: Enhancement of mouse GATA4 expressed in Chlorocebus aethiops COS1 cells harboring NP-112 reporter gene assessed as BNP promoter-driven transcriptional activity at 10 uM after 24 hrs by luciferase reporter gene assay relative to control; outline: as §2
# [12] = target: T2, GATA4/NKX2-5 (Rattus norvegicus); assay: as §4, with “reduction” for “increase”; outline: as §5
# [13] = target: T2, GATA4/NKX2-5 (Rattus norvegicus); assay: as §4, with “reduction” for “increase”, “hypertrophic response” for “BNP-promoter driven activity”, “at” for “at 10 to”; outline: as §5
# Homeobox protein Nkx-2.5 (Mus musculus), sequence (P42582 whole entry): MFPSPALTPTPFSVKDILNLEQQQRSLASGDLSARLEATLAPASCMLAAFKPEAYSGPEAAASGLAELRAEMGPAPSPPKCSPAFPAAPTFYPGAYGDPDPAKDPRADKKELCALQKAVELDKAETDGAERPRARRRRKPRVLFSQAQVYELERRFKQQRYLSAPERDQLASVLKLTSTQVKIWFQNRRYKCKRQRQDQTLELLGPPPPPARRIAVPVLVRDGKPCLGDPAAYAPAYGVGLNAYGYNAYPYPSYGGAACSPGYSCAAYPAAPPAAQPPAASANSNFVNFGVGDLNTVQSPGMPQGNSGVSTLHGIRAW
# Transcription factor GATA-4 (Mus musculus), sequence (Q08369 whole entry): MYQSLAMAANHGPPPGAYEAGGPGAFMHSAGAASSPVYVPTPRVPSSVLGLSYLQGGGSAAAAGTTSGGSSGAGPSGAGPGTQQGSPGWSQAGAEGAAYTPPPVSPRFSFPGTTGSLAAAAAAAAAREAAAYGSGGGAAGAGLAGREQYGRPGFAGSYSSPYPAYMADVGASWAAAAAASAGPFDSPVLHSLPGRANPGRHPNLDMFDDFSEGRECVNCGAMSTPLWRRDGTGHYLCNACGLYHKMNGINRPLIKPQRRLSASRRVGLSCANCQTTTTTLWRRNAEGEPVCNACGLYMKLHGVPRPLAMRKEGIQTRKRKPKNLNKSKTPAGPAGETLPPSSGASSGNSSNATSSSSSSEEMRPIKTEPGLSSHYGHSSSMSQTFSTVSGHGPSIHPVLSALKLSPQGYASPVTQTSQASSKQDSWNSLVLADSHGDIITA
SMILES,Activity [1] [%],Activity [2] [%],Activity [3] [%],Activity [7] [%],Activity [9] [%],Activity [10] [%],Activity [11] [%],Activity [4],Activity (COS-1 [5]) [%],Activity (COS-1 [6]) [%],Activity (COS-1 [8]),Activity [12],Activity [13]
CCN(CC)c1ccc(NC(=O)c2c(C)noc2-c2snnc2C)cc1,21,68,24,,,,,Active,< 8,> 10,,,
CCN(c1ccc(NC(=O)c2cnsc2)cc1)C(C)C,11,,12,20,,,,,,,,Active,Active

# The next lines start with results.
Activity [1] [%],Activity [2] [%],Activity [3] [%],Activity [7] [%],Activity [9] [%],Activity [10] [%],Activity [11] [%],SMILES,Activity [4],Activity (COS-1 [5]) [%],Activity (COS-1 [6]) [%],Activity (COS-1 [8]),Activity [12],Activity [13]
29,,26,41,,,,Cc1onc(-c2ccccc2)c1COc1ccc(C(=O)OCCC#N)cc1,,< 8,> 10,> 10%,,
,,,,170,110,220,Cc1onc(-c2ccccc2)c1C(=O)N(C1=NC(C)CS1)c1ccc(Cl)cc1 (centres undefined),Active,< 8,,Non-Toxic,,
34,,22,43,,,,CCC(=O)N(Cc1ccc(N(CC)CC)cc1)c1c(-c2ccccc2)noc1C,,< 8,> 10,> 10%,,
